Most compounds without a hit are left out; they make up all but 1.9% or so of the library.
NadD inh – blocks S. aureus nicotinate mononucleotide adenylyltransferase | AID 602399 | inhibition, % at 20 µM | actives 0.78% (n = 360,000) | purified NadD enzyme, colorimetric absorbance read-out; in the data active = inhibition above about 26%
HCV core dimer – blocks dimerization of HCV core protein | actives 0.33% (n = 300,000) | inhibition, % at 5 µM | TR-FRET GST/Flag-core106 dimerization, 1536-well | AID 1899;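 active = inhibition above the mean of all tested compounds plus 3 SD, set per screening campaign, cut at about 45% in these data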
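Test system: GST/Flag-tagged HCV core106 proteins; Medium: KF-containing HEPES buffer, pH 7.45, DTT, CHAPS, BSA; Times: compound-protein-antibody incubation 4 h at 22.5 °C; Detection: TR-FRET 671 and 617 nm emission; Benchmarks: wells lacking GST-core106 and wells with excess unlabelled core106.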
VIM-2 inh – blocks Pseudomonas aeruginosa VIM-2 metallo-beta-lactamase; inhibition, % at 5.6 µM; purified VIM-2, nitrocefin hydrolysis, epi-absorbance fluorescence; actives 0.89% (n = 290,000);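 active = inhibition above the mean of all tested compounds plus 3 SD, cutoff set per screening run, cut at about 7.5% in these data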;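 also: red hydrolysis product quenches plate fluorescence so inhibitors raise well fluorescence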
IMP-1 inh – inhibitors of Pseudomonas aeruginosa IMP-1 metallo-beta-lactamase | inhibition, % at 5.6 µM | AID 1556 | purified IMP-1, nitrocefin hydrolysis, epi-absorbance fluorescence | actives 0.45% (n = 290,000);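 active = inhibition above the mean plus 3 SD of all compounds in the same screening run, cut at about 4.5% in these data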
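System – purified recombinant IMP-1 beta-lactamase · Input – IMP-1 dispensed at 0.2 nM · Timing – 15 min preincubation plus 25 min reaction at 25 °C · Signal – Epi-absorbance fluorescence, 480 nm excitation, 530 nm emission · Measure – percent IMP-1 inhibition derived from blank-referenced optical density · Controls – Enzyme-plus-DMSO low control, enzyme-free DMSO high control · Replication – singlicate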
Hits are given with their value; i = inactive; nt = no result shown.

SMILES	NadD inh	HCV core dimer	VIM-2 inh	IMP-1 inh
C[C@@H]1CN([C@@H](C)CO)S(=O)(=O)c2ccc(Br)cc2O[C@H]1CN(C)C(=O)C1CCC1	i	nt	nt	nt
CCOC(=O)c1c2c(n(-c3ccc(OC)cc3)c1C)C(=O)C(=O)c1ccccc1-2	i	nt	nt	nt
Cc1cccn2c(=O)c3cc(C(=O)NCCN4CCOCC4)c(=N)n(CCN4CCOCC4)c3nc12	i	i	11	i
c1ccc2c(c1)nc(NC1CCCCC1)c1nncn12	i	i	i	i
O=c1c(=O)n(O)c2ccccc2n1O	i	i	i	11
COc1cc(C2Nc3cccc4cccc(c34)N2)cc(OC)c1O	31.7	i	i	i
O=C(O)CN1C(=O)/C(=C\c2ccccc2OCc2ccc(Cl)cc2)SC1=S	i	i	i	i
CN(C)/C=C/C(=O)c1cc(N2CCOCC2)ccc1[N+](=O)[O-]	i	i	i	7.4
Cc1cccc(-n2c(SCc3cc(=O)n4ccsc4n3)nc3ccccc32)c1	i	i	i	5.0
COc1ccc2nc(C)cc(N/N=C/c3ccc(F)cc3)c2c1	i	i	8.6	i
CCC(=O)O[C@]1(C(=O)SCF)[C@H](C)C[C@H]2[C@@H]3C[C@H](F)C4=CC(=O)C=C[C@]4(C)[C@@]3(F)[C@@H](O)C[C@@]21C	nt	i	nt	nt
O=S(=O)(NCCN1CCOCC1)c1cc(Cl)c(Cl)cc1Cl	i	i	i	i
Cc1cccc2sc(NNC(=O)c3ccc(S(=O)(=O)N4CCCC(C)C4)cc3)nc12 (stereo not drawn)	i	i	i	i
CC(C)(C)c1ccc(OCc2ccc(C(=O)N/N=C/c3ccc(O)c(O)c3)cc2)cc1	72	i	i	i
CCOc1ccc(N2Cc3ccccc3C2)cc1	i	i	i	i
O=C(CN1C(=O)NC2(CCCC2)C1=O)Nc1cc(Cl)ccc1N1CCCCC1	i	i	i	i
c1ccc(CNc2nc(-c3ccccc3)nc3ccccc23)cc1	i	i	i	i
CN(C)c1ccc(/C=C(\NC(=O)c2ccccc2)C(=O)NCCCn2ccnc2)cc1	i	i	i	5.4
COc1ccc(NC(=O)CCCN2C(=O)CN(C)C2=O)cc1Cl	i	nt	nt	nt
CCN1CCCC1Cn1cnc2c([nH]c3cccc(Cl)c32)c1=O (stereo not drawn)	i	i	8.2	i
CCCc1cc(NCCCN2CCOCC2)n2c(nc3ccccc32)c1C#N	i	i	8.0	i
N#Cc1cc(C(=O)c2ccccc2O)cn(-c2ccc(Cl)cc2)c1=O	i	i	i	5.4
Cc1cc(Nc2ccc3c(c2)OCCO3)c2cc(Cl)ccc2n1	i	i	8.2	i
C1=CC(c2cc3ccccc3o2)OC(CCc2ccccc2)C1 (stereo not drawn)	i	i	i	i
Cc1ccc2c(CC(=O)Nc3ccc(N4CCN(C)CC4)cc3C)coc2c1	i	i	i	7.0
SMILES	NadD inh	HCV core dimer	VIM-2 inh	IMP-1 inh
Cc1ccc(Cn2c(N3CCNCC3)nc3c2c(=O)[nH]c(=O)n3C)cc1	i	nt	i	27.1
O=[N+]([O-])c1ccc(CSCc2ccc([N+](=O)[O-])cc2)cc1	i	nt	nt	nt
COc1cc2cc(C(=O)N(C)C3CCS(=O)(=O)C3)[nH]c2cc1OC (stereo not drawn)	i	i	8.1	i
CC(C)c1c(C#N)c(N)nc(SCC(=O)c2cc3ccccc3oc2=O)c1C#N	i	i	i	i
CCc1nc2ccccc2n(CC)c1=O	i	i	i	i
COc1ccc(-c2nc3c(c(SCC(=O)N4CCOCC4)n2)Cc2c(CO)cnc(C)c2O3)cc1	i	i	i	6.3
Cc1ccc(NC(=Nc2ccc(Br)cc2)N2CCOCC2)cc1C	i	i	i	i
O=C1NN(c2ccccc2)C(=O)/C1=C\c1ccccc1OCC(=O)N1CCOCC1	i	i	i	4.5
Cc1cc(C(=O)COC(=O)c2cc(O)c3ccccc3c2O)c(C)n1CC1CCCO1 (stereo not drawn)	35.9	nt	i	i
Cc1ccc(S(=O)(=O)N2CCCCC2)cc1C(=O)NCCN1CCOCC1	i	nt	nt	nt
O=C(NCc1cccc(CNC(=O)c2ccco2)c1)c1ccco1	i	i	i	i
Cc1ccc(NC(=O)c2c3c(nc4ccccc24)CCC3)cc1S(=O)(=O)N(C)C	i	65.5	i	i
CN(C)c1cc(-c2ccc(Cl)c(Cl)c2)oc(=O)c1Cl	i	i	i	5.4
CCCOc1ccc(F)cc1-c1cc(C(=O)NCc2ccccc2OC)[nH]n1	i	nt	nt	nt
Cc1[nH]c2ccccc2c1C(=O)CSC(=S)N1CCN(C)CC1	i	i	12	i
Cc1c(C)c2ccc(OCC(=O)NCCN3CCOCC3)cc2oc1=O	i	i	i	i
COc1ccc(NC(=O)c2c3c(nc4ccccc24)CCC3)cc1S(=O)(=O)N1CCOCC1	i	77.8	i	i
Cc1c(C)c2c(OCC(=O)N3CCC(O)CC3)cc3c(c2oc1=O)CCC(C)(C)O3	i	i	i	i
S=c1[nH]nc(-c2ccc3ccccc3n2)n1-c1ccc2ncccc2c1	i	i	i	i
O=C(CC1NC(=S)NC1=O)c1ccc(Cl)cc1 (stereo not drawn)	i	i	i	i
COc1ccc(-n2nc(C(=O)NCC(=O)N3CCN(c4ccccc4F)CC3)c3ccccc3c2=O)cc1OC	i	i	i	i
O=C(Nc1ccc(Cl)cc1C(=O)Nc1ccncc1)c1ccco1	i	i	8.2	i
COC(=O)N=Nc1c(O)[nH]c2ccc(Br)cc12	i	i	i	i
O=C(CSc1nnc(Cn2nnc(-c3ccccc3)n2)n1-c1ccccc1)Nc1ccc(F)cc1	i	i	i	i
COc1ccccc1N1CCN(C(=O)C(C)CS(=O)(=O)c2ccc3c(c2)NC(=O)CS3)CC1 (stereo not drawn)	i	i	i	11
SMILES	NadD inh	HCV core dimer	VIM-2 inh	IMP-1 inh
O=Cc1ccc2cccnc2n1	i	i	i	i
O=C(O)CN1C(=O)/C(=C\c2cc(Br)ccc2OCc2ccc(Cl)cc2Cl)SC1=S	36.3	i	i	i
Cc1ccc(Cl)cc1NC(=O)Cn1c(C)csc1=O	i	nt	nt	nt
Nc1cccc2c1C(=O)N(CCOc1ccccc1F)C2=O	i	i	i	6.8
Cc1noc(/C=C/c2ccco2)c1S(=O)(=O)N1CCC(C(=O)NC(C)c2ccccc2)CC1 (stereo not drawn)	i	i	i	i
O=C(Nc1nc(-c2ccccn2)cs1)c1ccc(F)c(S(=O)(=O)N2CCOCC2)c1	i	nt	nt	nt
CSc1nc2nccc(-c3ccc4c(c3)OCO4)n2n1	i	i	11	i
C=CCc1ccc(O)c(-c2ccc(O)c(CC=C)c2)c1	i	i	i	i
Cc1ccc(C)c(S(=O)(=O)Nc2ccc3oc(C)c(C(=O)O)c3c2)c1	i	i	i	6.0
CCC(Cc1ccccc1)NS(=O)(=O)c1ccc2c(c1)NC(=O)CO2 (stereo not drawn)	i	i	i	i
CCOc1cccc(CN2CCN(CCCc3ccccc3)C(CCO)C2)c1O (stereo not drawn)	i	i	i	i
O=C(O)CC/C(=C\c1ccc(N2CCOCC2)c([N+](=O)[O-])c1)c1nc2ccccc2s1	i	nt	i	i

Screens as filed in PubChem BioAssay.
